# Compound activity as filed in PubChem.
# NR3A LBD binder: binders of NR3A ligand-binding domain, primary screen, biophysical, differential scanning fluorimetry, uHTS; NR3A LBD differential scanning fluorimetry, Tm shift; 0% = protein alone, 100% = glycine-bound protein; hit rate 2.5% among 340,000; Tm shift relative to glycine control, % at 25 µM;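 active = melting temperature shift of at least 10% of the positive control shift, at one fixed dose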
# proCasp7 act: procaspase-7 activators, primary screen, counter-screen for procaspase-3 activator project, biochemical, absorbance, HTS, human; recombinant procaspase-7, Ac-DEVD-pNA absorbance 405 nm; D23A/D198A/D206A triple mutant, cannot self-cleave; scale: DMSO 0, 5 µM enzyme 100; Caspase-7 (Homo sapiens), P55210; AID 463210, 2010; hit rate 0.093% among 330,000; activation, % at 8.5 µM;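 active = percent activation above the screen-wide mean plus 3 SD, cut at about 25% in these data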
# Target sequence (P55210 whole entry D23A/D198A/D206A): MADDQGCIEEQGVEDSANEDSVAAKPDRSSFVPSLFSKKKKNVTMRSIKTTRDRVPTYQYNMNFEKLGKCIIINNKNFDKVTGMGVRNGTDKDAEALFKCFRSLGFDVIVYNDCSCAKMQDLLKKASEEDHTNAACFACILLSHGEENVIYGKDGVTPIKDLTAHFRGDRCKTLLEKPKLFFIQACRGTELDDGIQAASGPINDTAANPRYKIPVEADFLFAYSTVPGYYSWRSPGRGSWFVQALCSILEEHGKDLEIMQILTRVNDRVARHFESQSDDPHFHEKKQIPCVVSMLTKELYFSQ
#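 Material: Procaspase-7 triple mutant (PC-7 D3A) | Quantity: 2 µM procaspase-7 mutant as dispensed | Reagent: DEVD-pNA substrate | Times: 1 h preincubation, 2 h reaction | Technique: 405 nm absorbance of p-nitroaniline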
# MPTP inh: mitochondrial permeability transition pore inhibitors, primary screen, biochemical, isolated mouse mitochondria, absorbance; Ca2+ swelling absorbance, 30 min; inhibition, % at 10 µM; hit rate 1.4% among 360,000;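 active = inhibition of 50% or more, scaled per plate between neutral and stimulator controls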;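 note: 0% = DMSO wells given calcium and 100% = 1 mM EGTA wells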
# aDG glyco act: activators of alpha-DG glycosylation, primary screen, uHTS, Pro5-aDG cells, AlphaScreen | activation, % at 10 µM | AID 624168, 2012 | alpha-DG glycosylation AlphaScreen (IIH6); 0% Pro5, 100% B10-LARGE cell signal | hit rate 0.22% among 360,000;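 active = activation of at least 8% versus controls, or a plate z-score of at least 8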;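 note: Pro5 are CHO cells carrying HIG-tagged alpha-DG that lacks glycosylation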
# procasp3 activ: activators of human procaspase-3 D3A mutant, primary screen, biochemical, absorbance, PC-3 D3A mutant, single concentration. recombinant procaspase-3 D3A, Ac-DEVD-pNA absorbance 405 nm. Caspase-3 (Homo sapiens), P42574. AID 463141, 2010. hit rate 0.11% among 330,000. activation, % at 8.5 µM;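 active = activation above the mean of all tested compounds plus 3 SD, cut at about 21% in these data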;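 note: 0% = DMSO alone and 100% = DMSO wells spiked with extra 5 µM PC-3 D3A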
# Target sequence (P42574 whole entry D9A/D28A/D175A): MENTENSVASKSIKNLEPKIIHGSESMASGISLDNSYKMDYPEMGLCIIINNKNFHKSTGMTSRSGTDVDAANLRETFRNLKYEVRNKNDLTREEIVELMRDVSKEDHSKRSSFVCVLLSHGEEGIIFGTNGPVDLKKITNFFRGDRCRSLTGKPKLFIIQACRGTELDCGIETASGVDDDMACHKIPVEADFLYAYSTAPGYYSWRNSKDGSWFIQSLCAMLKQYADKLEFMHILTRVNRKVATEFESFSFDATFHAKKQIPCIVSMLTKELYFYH
#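 Assay system – Procaspase-3 D3A mutant · Benchmarks – DMSO low control, extra-enzyme high control · Technique – 405 nm absorbance of p-nitroaniline, reads at 0 and 120 min · Doses – 8.5 µM nominal · Measure – % activation between DMSO and enzyme-spiked controls · Also added – Ac-DEVD-pNA chromogenic peptide substrate · Schedule – 1 h compound preincubation, 2 h substrate hydrolysis at 25 °C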
# * hit, by the source's call; / = no result shown. Most compounds without a hit are left out; they make up all but 3.7% or so of the library.
SMILES,NR3A LBD binder,proCasp7 act,MPTP inh,aDG glyco act,procasp3 activ
Cc1nc(NC(=O)c2ccco2)sc1C(=O)O,1,14,-1,0,4
S=C(NCCc1ccccc1)N/N=C/c1cccc(Cl)c1Cl,0,4,10,0,-4
COc1cccc(C(N)c2nc(-c3csc4ccccc34)cs2)c1 (configuration not stated),/,/,-2,0,/
Cc1ccc(NC(=O)c2cc3c(s2)CCCC3)cc1S(=O)(=O)Nc1ccccc1Cl,18*,7,41,0,6
O=C(NCc1ccccc1)C(c1ccc(-c2ccccc2)cc1)N1CCN(c2ccccc2F)CC1 (configuration not stated),/,/,0,0,/
Cc1ccc(-c2nc3ccccc3nc2-c2ccccc2)cc1,0,5,-1,0,-3
COc1ccc(S(=O)(=O)n2nc(-c3ccc(Cl)cc3)cc2N)cc1OC,14*,5,2,0,-5
O=C(CCCN1C(=O)/C(=C\c2cccs2)SC1=S)Nc1cccnc1,13*,5,2,1,-3
Cc1ccc2nc(NC(=O)c3ccc4c(c3)OCO4)sc2c1,3,0,1,0,-1
Cc1ncc(N=Nc2ccccc2Cl)c(-c2ccccc2)n1,17*,-4,0,-1,7
Cc1ccc(C)c(CC(=O)N2CCCCC2c2cc(C(=O)Nc3ccc(F)c(Cl)c3)no2)c1 (configuration not stated),/,/,1,0,/
CC(C)(C)S(=O)N1Cc2cc(C(=O)NCC(F)(F)F)nc(-c3cccc(-c4cccc(F)c4)c3)c2[C@@H]1CCO (some centres not stated),/,/,0,0,/
O=S1(=O)CC2SC(=S)N(c3ccccc3)C2C1 (configuration not stated),0,4,2,0,-3
O=C(Cc1ccc(Cl)cc1)Nc1cccc(C(=O)Nc2ccccc2C(=O)O)c1,13*,-1,0,0,-1
C/C(=N\Nc1cc(C)nc(-c2ccccc2O)n1)c1ccccc1,14*,3,1,0,9
COc1ccc(-c2nn(-c3ccccc3)cc2C(=O)N(C)CC(=O)Nc2cccc(F)c2)cc1,11*,2,1,0,9
NS(=O)(=O)c1ccc(Sc2ccccn2)c([N+](=O)[O-])c1,1,5,2,0,-5
NN/C(=C\[N+](=O)[O-])Nc1ccccc1,-2,2,3,0,-6
O=C(c1cccc(S(=O)(=O)Nc2ccc(F)cc2)c1)N1CCC1,0,7,1,0,1
Cc1ccc(C(=O)CN2C(=O)C(=O)N(Cc3ccccc3)C2=O)cc1,18*,-7,-1,0,-3
O=C1CC(c2ccccc2)CN1C(=O)c1ccccc1 (configuration not stated),13*,3,3,0,4
Cc1[nH]c2ccccc2c1CCCO,1,/,/,/,/
O=C1c2ccccc2C(=O)N1/N=C/c1ccc(O)c(O)c1,19*,-2,1,0,-4
Cc1nc(N)sc1C(=O)N/N=C/c1c[nH]c2ccccc12,24*,9,0,0,8
O=C(c1cc(-c2cccnc2)nc2ccccc12)N1CCN(S(=O)(=O)c2ccc(Cl)s2)CC1,-1,/,0,1,/
SMILES,NR3A LBD binder,proCasp7 act,MPTP inh,aDG glyco act,procasp3 activ
O=C1NC[C@@H](CCCCN2C[C@H](Cc3ccc(O)cc3)N(CC3CCCCC3)C(=O)C2=O)N(CCc2ccccc2)C1=O,/,/,-2,0,/
N=C1/C(=C\c2ccc(-c3cc(Cl)cc(Cl)c3)o2)C(=O)N=C2SC=C(c3ccccc3)N12,24*,-13,4,0,-15
COc1ccc(OC)c(/C=N/NC(=O)c2[nH]ncc2Br)c1,21*,-9,2,0,-3
O=C(O)CCN1C(=O)/C(=C\c2cccc(Oc3ccccc3)c2)SC1=S,14*,-16,1,0,2
Nc1nnc(-c2cn(-c3ccccc3)nc2-c2ccc(Cl)cc2)o1,25*,-3,1,0,9
Cc1cccc(N2C(=O)N3[C@H](c4ccc(F)cc4)[C@@H]4C(=O)N(C5CCCCC5)C(=O)[C@@H]4[C@]3(Cc3ccc(Cl)cc3)C2=O)c1,0,-3,0,1,0
CC(=O)c1ccc(NC(=O)c2ccc(C)c(S(=O)(=O)N3CCOCC3)c2)cc1,0,3,1,0,-11
O/C(=C\c1nc2ccccc2nc1/C=C(\O)c1ccccc1)c1ccccc1,22*,-2,4,1,-5
COc1ccc2oc(=O)c(/C(C)=N/Nc3nc(-c4cc(C)ccc4C)cs3)cc2c1,-4,-7,-1,0,-15
O=C(N/N=C/c1cccnc1)c1ccc([N+](=O)[O-])cc1,-1,14,-4,0,10
CN1CCN(S(=O)(=O)c2cccc(C(=O)Nc3cc(C(F)(F)F)ccc3N3CCCC3)c2)CC1,2,-19,-1,0,0
CN(Cc1ccccc1)C(=O)c1ccc(Cc2cn(C)c3ccccc23)nc1,/,/,1,0,/
CCC(CC)C(C(=O)NCc1ccccc1)N1CCN(c2cccc(C)c2C)CC1 (configuration not stated),/,/,0,0,/
COc1ccc2nc(NC(=S)N(C)C)sc2c1,24*,-25,1,1,-11
Cc1ccc(NC(=S)NNC(=S)Nc2ccc(C)cc2C)cc1,11*,-25,43,0,-6
O=C(CCCc1ccccc1)Nc1ccc(Br)cc1F,-2,12,5,0,-8
O=C(Nc1c(-c2ccccc2)[nH][nH]c1=O)c1cccs1,/,/,1,0,/
CSc1cccc(N2CC(C(=O)NCCC3=CCCCC3)CC2=O)c1 (configuration not stated),-2,-3,-1,0,4
Oc1ccc(-c2csc(-c3c[nH]c4ccccc34)n2)c(O)c1,34*,3,28,0,1
Cc1cc(Nc2ccccc2)n(C(=O)c2ccccc2)n1,18*,-4,0,0,-2
N#Cc1c(SCC(=O)Nc2ccccc2)nsc1SCC(=O)Nc1ccccc1,15*,-9,5,0,-4
CCCCCCCCCc1conc1C(=O)/C=C/c1ccco1,/,/,8,0,/
Cc1ccc(NC(=O)CN2C(=O)NC(Cc3ccccc3)C2=O)cc1Cl (configuration not stated),15*,2,1,0,-3
CC(c1nc2ccccc2[nH]1)n1c(=O)c(-c2ccco2)nc2ccccc21 (configuration not stated),/,/,-1,0,/
Cc1cc(SCC(=O)c2ccc(O)c(O)c2)nc2ccccc12,12*,-4,6,0,-1
